What all share (format): tissue-based, Muscle tissue
Data set [1] is described as follows: Cytotoxicity against human skeletal muscle Myotube assessed as change in POLG mitochondrial RNA level on day 5 by RT-PCR relative to untreated control. In short, it runs like this:
(§1)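 Myoblasts at 70-80% confluence were differentiated into myotubes for 72 h in alpha-MEM with 10% FCS and penicillin/streptomycin. They were then treated with NRTIs at plasma Cmax levels (ddI 11.8, d4T 3.6, AZT 7.1, 3TC 8.3, ABV 3.0 μmol) for 5 days at 37°C, 5% CO2, with medium renewed every 2 days. mtDNA:nDNA, or RNA:G6PDH copies by real-time PCR, is expressed relative to untreated cells. Five repeats.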

The nature of data set [2]: Cytotoxicity against human skeletal muscle Myoblast assessed as increase in mitochondrial DNA on day 2 by RT-PCR relative to untreated control. In short, it runs like this:
(§2)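 Myoblasts were treated from 20-30% confluence with NRTIs at plasma Cmax levels (ddI 11.8, d4T 3.6, AZT 7.1, 3TC 8.3, ABV 3.0 μmol), singly or combined. Medium was changed every 2 days at 37°C, 5% CO2, and cells were harvested on day 2 or 5. mtDNA and nDNA were measured by LightCycler real-time PCR in duplicate. The mtDNA:nDNA ratio is expressed relative to untreated cells. Five repeats.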

A short description of data set [3]: Cytotoxicity against human skeletal muscle Myoblast assessed as change in MTCYB mitochondrial RNA level on day 2 by RT-PCR relative to untreated control. The gist of the method:
(§3)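 Proliferating human skeletal muscle myoblasts were treated from 20-30% confluence in growth medium, with NRTIs dissolved in sterile water. Doses were plasma Cmax levels (ddI 11.8, d4T 3.6, AZT 7.1, 3TC 8.3, ABV 3.0 μmol), given singly or as combinations. Controls got medium only, and medium was renewed every 2 days at 37°C, 5% CO2. Real-time RT-PCR copies were normalized to G6PDH and expressed relative to untreated cells. Five repeats.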

Data set [4] can be described thus: Cytotoxicity against human skeletal muscle Myoblast assessed as change in Tfam mitochondrial RNA level on day 5 by RT-PCR relative to untreated control. In short, it runs like this:
as §3

Data set [5] can be described thus: Cytotoxicity against human skeletal muscle Myoblast at 100 uL on day 5 by WST-1 assay. In short, it runs like this:
(§4)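 After 5 days of NRTI treatment at Cmax levels, 100 μl WST-1 reagent was added per well and incubated 1 h at 37°C, 5% CO2. Supernatant absorbance was read at 450 nm in duplicate. Results are the ratio of treated to untreated wells, run in triplicate.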
On the technique in general: Tetrazolium assays rely on reduction of a dye to a coloured formazan, in cell work by metabolically active cells.

Data set [6] is described as follows: Cytotoxicity against human skeletal muscle Myoblast assessed as change in MTCO3 mitochondrial RNA level on day 2 by RT-PCR relative to untreated control. The gist of the method: as §3
Data set [7] in a line: Cytotoxicity against human skeletal muscle Myoblast assessed as change in POLG mitochondrial RNA level on day 5 by RT-PCR relative to untreated control. In short, it runs like this:
as §3

A short description of data set [8]: Cytotoxicity against human skeletal muscle Myoblast assessed as change in POLG mitochondrial RNA level on day 2 by RT-PCR relative to untreated control. The gist of the method:
as §3

Data set [9] can be described thus: Cytotoxicity against human skeletal muscle Myotube assessed as decrease in MTCO3 mitochondrial RNA level on day 5 by RT-PCR relative to untreated control. The gist of the method:
as §1

The nature of data set [10]: Cytotoxicity against human skeletal muscle Myotube assessed as change in Tfam mitochondrial RNA level on day 5 by RT-PCR relative to untreated control. The gist of the method: as §1
The nature of data set [11]: Cytotoxicity against human skeletal muscle Myoblast assessed as increase in mitochondrial DNA on day 5 by RT-PCR relative to untreated control. The gist of the method:
as §2

Data set [12] in a line: Cytotoxicity against human skeletal muscle Myoblast assessed as change in Tfam mitochondrial RNA level on day 2 by RT-PCR relative to untreated control. In short, it runs like this: as §3
Data set [13] in a line: Cytotoxicity against human skeletal muscle Myotube at 100 uL on day 5 by WST-1 assay. The gist of the method:
as §4

The nature of data set [14]: Cytotoxicity against human skeletal muscle Myoblast assessed as decrease in mitochondrial DNA on day 2 by RT-PCR relative to untreated control. In short, it runs like this:
as §2

Data set [15] is described as follows: Cytotoxicity against human skeletal muscle Myoblast assessed as decrease in MTCYB mitochondrial RNA level on day 5 by RT-PCR relative to untreated control. The gist of the method:
as §3

Data set [16] is described as follows: Cytotoxicity against human skeletal muscle Myoblast assessed as decrease in mitochondrial DNA on day 5 by RT-PCR relative to untreated control. In short, it runs like this:
as §2

Data set [17] is described as follows: Cytotoxicity against human skeletal muscle Myotube assessed as decrease in MTCYB mitochondrial RNA level on day 5 by RT-PCR relative to untreated control. In short, it runs like this: as §1
Data set [18] in a line: Cytotoxicity against human skeletal muscle Myotube assessed as decrease in mitochondrial DNA on day 5 by RT-PCR relative to untreated control. In short, it runs like this: as §1

Regarding `Cc1cn([C@H]2C=C[C@@H](CO)O2)c(=O)[nH]c1=O` [STAVUDINE], the Activity entry in data set [1], in data set [3], in data set [4], in data set [5], in data set [6] and in [7] was “Non-toxic” each time. In addition, the Activity entry in [8], in [10], in data set [12] and in data set [13] was “Non-toxic” each time. Besides, the Ratio in [2] worked out at 1.2; in [9] it was 0.69; in [11] it was 0.98.

Consider `Nc1nc(NC2CC2)c2ncn([C@H]3C=C[C@@H](CO)C3)c2n1.Nc1nc(NC2CC2)c2ncn([C@H]3C=C[C@@H](CO)C3)c2n1.O=S(=O)(O)O` [ABACAVIR SULFATE], for which the Activity entry in data set [1], in [3], in data set [4], in [5], in data set [6] and in data set [7] was “Non-toxic” each time. Also, the Activity result in [8], in [10], in [12] and in data set [13] was “Non-toxic” each time. For the same molecule, the Ratio was 1.19 in data set [2] and 1.07 in data set [11].

`O=c1[nH]cnc2c1ncn2[C@H]1CC[C@@H](CO)O1` [DIDANOSINE]: the Activity entry in data set [1], in [3], in data set [4], in data set [5], in data set [6] and in data set [7] was “Non-toxic” each time. In addition, the Activity result in data set [8], in [10], in [12] and in [13] was “Non-toxic” each time. Moreover, the Ratio in data set [14] worked out at 0.51; in [15] it was 0.51; in [16], 0.22; in data set [17] it was 0.66; in data set [18] it was 0.5.

Turning to `Cc1cn([C@H]2C[C@H](N=[N+]=[N-])[C@@H](CO)O2)c(=O)[nH]c1=O` [ZIDOVUDINE], the Activity entry in data set [1], in data set [3], in data set [4], in [5], in [6] and in [7] was “Non-toxic” each time. The Activity entry in [8], in data set [10], in data set [12] and in data set [13] was “Non-toxic” each time. Besides, the Ratio in [2] is on record as 1.45; in data set [11], 1.14.

Take `Nc1ccn([C@@H]2CS[C@H](CO)O2)c(=O)n1` [LAMIVUDINE]: the Activity result in data set [1], in data set [3], in data set [4], in [5], in data set [6] and in data set [7] was “Non-toxic” in each case. Also, the Activity result in data set [8], in [10], in data set [12] and in data set [13] was “Non-toxic” throughout. Further, the Ratio in data set [2] is 1.16; in data set [11], 0.94.

(Values after ChEMBL document CHEMBL1671862, “Impact of nucleoside reverse transcriptase inhibitors on mitochondrial DNA and RNA in human skeletal muscle cells” (Antimicrob Agents Chemother, 2008).)
